pIC50: −log10 of the molar value.
Legend:
[1] = molecular target: T1, Muscarinic acetylcholine receptor M1 (Homo sapiens) (UniProt P11229); assay: Inhibition of muscarinic M1 receptor at 10 uM
T1 sequence (whole entry): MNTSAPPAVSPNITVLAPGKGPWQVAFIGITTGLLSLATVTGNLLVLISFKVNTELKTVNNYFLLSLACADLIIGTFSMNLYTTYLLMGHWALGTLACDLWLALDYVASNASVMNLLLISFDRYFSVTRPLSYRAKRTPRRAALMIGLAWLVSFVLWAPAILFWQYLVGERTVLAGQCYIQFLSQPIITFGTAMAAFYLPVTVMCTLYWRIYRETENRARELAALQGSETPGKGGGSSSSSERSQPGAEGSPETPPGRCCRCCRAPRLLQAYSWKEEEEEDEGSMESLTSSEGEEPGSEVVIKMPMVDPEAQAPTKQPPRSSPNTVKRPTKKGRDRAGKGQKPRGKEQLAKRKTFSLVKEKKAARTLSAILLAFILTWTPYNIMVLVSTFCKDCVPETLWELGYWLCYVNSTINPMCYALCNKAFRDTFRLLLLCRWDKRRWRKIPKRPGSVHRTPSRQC

[2] = molecular target: T2, 5-hydroxytryptamine receptor 2C (Homo sapiens) (UniProt P28335); assay: Inhibition of 5HT2C receptor at 10 uM
T2 sequence (whole entry): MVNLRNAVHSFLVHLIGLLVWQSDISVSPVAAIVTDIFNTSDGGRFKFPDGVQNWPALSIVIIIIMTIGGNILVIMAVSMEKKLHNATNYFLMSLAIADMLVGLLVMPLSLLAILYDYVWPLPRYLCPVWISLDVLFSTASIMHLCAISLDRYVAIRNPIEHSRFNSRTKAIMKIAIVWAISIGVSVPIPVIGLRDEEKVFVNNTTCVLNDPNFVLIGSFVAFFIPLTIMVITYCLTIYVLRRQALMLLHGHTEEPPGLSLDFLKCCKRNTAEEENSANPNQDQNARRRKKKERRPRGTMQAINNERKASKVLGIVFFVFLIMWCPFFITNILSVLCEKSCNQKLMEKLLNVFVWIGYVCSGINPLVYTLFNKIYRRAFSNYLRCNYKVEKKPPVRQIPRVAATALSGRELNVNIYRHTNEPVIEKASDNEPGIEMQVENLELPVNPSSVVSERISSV

[3] = molecular target: T3, Sodium-dependent noradrenaline transporter (Homo sapiens, UniProt P23975); assay: Inhibition of norepinephrine reuptake at human NET expressed in MDCK cells; assay type: cell-based
T3 sequence (P23975 whole entry): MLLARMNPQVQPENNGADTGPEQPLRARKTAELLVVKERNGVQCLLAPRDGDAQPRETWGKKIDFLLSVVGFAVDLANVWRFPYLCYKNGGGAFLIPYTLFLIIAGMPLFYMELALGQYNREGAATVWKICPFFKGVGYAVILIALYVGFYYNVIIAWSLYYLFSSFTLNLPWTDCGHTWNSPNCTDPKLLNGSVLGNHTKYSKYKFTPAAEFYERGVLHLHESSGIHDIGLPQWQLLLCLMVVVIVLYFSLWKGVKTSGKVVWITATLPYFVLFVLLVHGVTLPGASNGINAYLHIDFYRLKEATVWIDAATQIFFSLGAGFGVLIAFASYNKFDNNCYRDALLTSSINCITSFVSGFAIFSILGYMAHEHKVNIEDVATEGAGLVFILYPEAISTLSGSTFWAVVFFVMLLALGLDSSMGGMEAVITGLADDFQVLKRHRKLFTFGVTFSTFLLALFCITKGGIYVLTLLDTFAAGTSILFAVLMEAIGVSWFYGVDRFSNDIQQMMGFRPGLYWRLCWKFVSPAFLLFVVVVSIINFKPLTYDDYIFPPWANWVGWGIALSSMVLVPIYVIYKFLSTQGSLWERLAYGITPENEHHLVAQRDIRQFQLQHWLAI

[4] = Half life in rat at 10 mg/kg, iv; assay type: ADME, organism-based; design: dose 10 mg/kg, route intravenous; details: in vivo
[5] = Oral bioavailability in rat at 10 mg/kg; assay type: ADME, organism-based; details: in vivo
[6] = molecular target: Cytochrome P450 2D6 (Homo sapiens, UniProt P10635); assay: Inhibition of CYP2D6; assay type: ADME
Cytochrome P450 2D6, sequence (P10635 whole entry): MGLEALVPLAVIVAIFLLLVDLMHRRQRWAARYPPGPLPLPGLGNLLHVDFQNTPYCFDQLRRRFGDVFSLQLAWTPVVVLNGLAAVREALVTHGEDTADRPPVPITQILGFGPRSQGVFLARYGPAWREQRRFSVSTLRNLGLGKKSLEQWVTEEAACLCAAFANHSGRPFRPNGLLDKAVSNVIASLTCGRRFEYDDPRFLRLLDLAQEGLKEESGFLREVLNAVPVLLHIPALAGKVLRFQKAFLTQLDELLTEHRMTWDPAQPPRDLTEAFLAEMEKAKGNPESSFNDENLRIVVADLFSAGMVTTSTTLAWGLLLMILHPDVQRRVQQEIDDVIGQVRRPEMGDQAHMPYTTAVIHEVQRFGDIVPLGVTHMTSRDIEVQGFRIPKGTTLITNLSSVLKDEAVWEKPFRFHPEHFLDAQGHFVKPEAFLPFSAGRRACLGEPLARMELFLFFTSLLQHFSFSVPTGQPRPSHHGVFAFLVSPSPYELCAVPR

[7] = test system: Mus musculus; assay: Antidepressant activity in mouse assessed as reduction of mobility time by forced swimming test at 10 mg/kg, po; assay type: functional; design: scale not given: the % may be the effect or the level left
Method in brief: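 Mouse forced swimming test with oral dosing. Read-out is immobility time, expressed as % reduction of immobility. Minimal effective dose is the lowest dose with p <0.05. ED50 is given with 95% confidence limits. Doses are in mg/kg.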

[8] = molecular target: Cytochrome P450 3A4 (Homo sapiens, UniProt P08684); assay: Inhibition of CYP3A4; assay type: ADME
Cytochrome P450 3A4, sequence (P08684 whole entry): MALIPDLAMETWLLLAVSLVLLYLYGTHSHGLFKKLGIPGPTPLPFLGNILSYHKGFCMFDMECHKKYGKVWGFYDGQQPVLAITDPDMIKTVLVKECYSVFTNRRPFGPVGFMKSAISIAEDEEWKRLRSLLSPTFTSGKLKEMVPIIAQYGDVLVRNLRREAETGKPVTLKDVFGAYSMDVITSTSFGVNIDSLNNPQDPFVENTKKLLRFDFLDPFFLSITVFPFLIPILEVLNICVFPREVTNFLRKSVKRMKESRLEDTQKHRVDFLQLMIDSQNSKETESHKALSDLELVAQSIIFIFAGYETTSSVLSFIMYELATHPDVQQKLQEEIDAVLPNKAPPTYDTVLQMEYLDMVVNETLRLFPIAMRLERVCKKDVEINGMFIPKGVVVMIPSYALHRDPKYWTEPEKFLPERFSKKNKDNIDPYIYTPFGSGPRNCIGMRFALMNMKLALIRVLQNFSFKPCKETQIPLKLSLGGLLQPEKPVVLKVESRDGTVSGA

[9] = Inhibition of alpha1 adrenergic receptor at 10 uM
[10] = molecular target: Sodium-dependent serotonin transporter (Homo sapiens, UniProt P31645); assay: Inhibition of serotonin reuptake at human SERT expressed in HEK293 cells; assay type: cell-based
Sodium-dependent serotonin transporter, sequence (P31645 whole entry): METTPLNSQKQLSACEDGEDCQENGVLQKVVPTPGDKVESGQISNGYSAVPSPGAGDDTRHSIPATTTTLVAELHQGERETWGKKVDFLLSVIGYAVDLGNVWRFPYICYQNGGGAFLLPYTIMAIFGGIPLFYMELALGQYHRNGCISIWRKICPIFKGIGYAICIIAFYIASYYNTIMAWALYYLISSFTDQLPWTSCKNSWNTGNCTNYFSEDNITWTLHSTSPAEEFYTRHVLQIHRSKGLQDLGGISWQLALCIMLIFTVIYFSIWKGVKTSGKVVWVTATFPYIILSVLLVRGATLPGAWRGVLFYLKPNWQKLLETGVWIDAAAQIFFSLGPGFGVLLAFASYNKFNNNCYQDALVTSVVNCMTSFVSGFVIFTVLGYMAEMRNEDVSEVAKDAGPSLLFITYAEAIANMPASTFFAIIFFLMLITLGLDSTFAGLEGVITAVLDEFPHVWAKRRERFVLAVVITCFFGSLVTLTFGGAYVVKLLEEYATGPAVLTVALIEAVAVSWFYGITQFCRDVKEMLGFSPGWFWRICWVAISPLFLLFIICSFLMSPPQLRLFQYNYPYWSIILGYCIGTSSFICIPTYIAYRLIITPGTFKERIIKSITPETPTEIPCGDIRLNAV

[11] = Cmax in rat at 10 mg/kg, iv; assay type: ADME, organism-based; design: dose 10 mg/kg, route intravenous; details: in vivo
[12] = test system: Mus musculus; assay: Antidepressant activity in po dosed mouse assessed as reduction of mobility time by tail suspension test; assay type: functional; details: read-out: MED
Method in brief: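 Mouse tail suspension test with oral dose–response. Read-out is immobility time, reported as % reduction of immobility. Minimal effective dose is the lowest dose giving p <0.05. Doses are in mg/kg.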

[13] = test system: Mus musculus; assay: Potentiation of […]-induced serotonin syndrome like behavior in mouse at 30 mg/kg, po; assay type: functional
Method in brief: (§1)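 Mice, oral dosing. For serotonin potentiation, 5-hydroxytryptophan (5-HTP, serotonin precursor) is given to induce serotonin syndrome-like head twitch/stereotypy counts. Response is expressed as % potentiation relative to control group (0%). Minimal effective dose is the lowest dose reaching p <0.05. Doses are in mg/kg.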

[14] = Cmax in rat at 10 mg/kg, po; assay type: ADME, organism-based; design: dose 10 mg/kg, route oral; details: in vivo
[15] = Clearance in rat at 10 mg/kg, iv; assay type: ADME, organism-based; design: dose 10 mg/kg, route intravenous; details: in vivo
[16] = molecular target: Sodium-dependent serotonin transporter (Rattus norvegicus) (UniProt P31652); assay: Displacement of [3H]paroxetine from SERT in rat cerebral cortex at 100 nM
Sodium-dependent serotonin transporter (Rattus norvegicus), sequence (P31652 whole entry): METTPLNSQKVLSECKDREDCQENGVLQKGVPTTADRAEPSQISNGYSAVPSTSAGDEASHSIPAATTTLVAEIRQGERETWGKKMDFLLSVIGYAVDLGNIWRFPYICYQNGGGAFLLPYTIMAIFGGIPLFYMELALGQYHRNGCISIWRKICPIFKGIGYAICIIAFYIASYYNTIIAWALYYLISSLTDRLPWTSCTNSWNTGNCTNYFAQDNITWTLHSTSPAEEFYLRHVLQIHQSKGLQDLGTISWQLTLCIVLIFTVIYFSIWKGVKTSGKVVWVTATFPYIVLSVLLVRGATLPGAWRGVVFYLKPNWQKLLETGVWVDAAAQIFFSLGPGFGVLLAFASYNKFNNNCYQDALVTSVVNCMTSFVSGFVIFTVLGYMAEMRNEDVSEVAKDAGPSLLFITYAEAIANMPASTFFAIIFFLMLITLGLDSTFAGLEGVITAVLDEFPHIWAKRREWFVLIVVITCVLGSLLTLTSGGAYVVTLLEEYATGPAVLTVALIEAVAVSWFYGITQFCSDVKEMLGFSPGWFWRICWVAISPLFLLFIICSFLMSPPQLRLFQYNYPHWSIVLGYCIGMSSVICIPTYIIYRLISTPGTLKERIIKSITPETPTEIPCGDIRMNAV

[17] = molecular target: T4, Sodium-dependent dopamine transporter (Homo sapiens, UniProt Q01959); assay: Inhibition of dopamine reuptake at human dopamine transporter expressed in CHO cells; assay type: cell-based
T4 sequence (Q01959 whole entry): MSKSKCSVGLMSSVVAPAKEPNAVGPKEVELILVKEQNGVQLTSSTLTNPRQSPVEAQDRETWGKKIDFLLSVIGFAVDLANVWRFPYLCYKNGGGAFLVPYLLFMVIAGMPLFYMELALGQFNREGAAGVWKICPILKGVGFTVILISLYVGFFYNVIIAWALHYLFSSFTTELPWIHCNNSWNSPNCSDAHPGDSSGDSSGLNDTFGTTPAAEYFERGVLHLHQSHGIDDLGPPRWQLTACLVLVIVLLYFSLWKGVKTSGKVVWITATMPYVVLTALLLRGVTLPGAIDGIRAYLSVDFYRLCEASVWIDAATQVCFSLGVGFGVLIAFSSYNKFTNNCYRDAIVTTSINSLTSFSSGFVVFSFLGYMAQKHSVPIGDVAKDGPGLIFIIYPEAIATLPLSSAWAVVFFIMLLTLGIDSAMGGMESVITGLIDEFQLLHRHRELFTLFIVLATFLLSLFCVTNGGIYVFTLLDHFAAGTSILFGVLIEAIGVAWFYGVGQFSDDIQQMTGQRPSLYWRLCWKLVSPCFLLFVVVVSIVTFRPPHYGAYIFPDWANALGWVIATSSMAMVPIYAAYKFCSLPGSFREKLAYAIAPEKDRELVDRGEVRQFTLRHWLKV
Method in brief: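 CHO-K1 cells stably expressing human DAT, assayed for [3H]DA uptake in duplicate. Nomifensine served as standard. IC50 determined.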

[18] = molecular target: Muscarinic acetylcholine receptor M3 (Homo sapiens) (UniProt P20309); assay: Inhibition of muscarinic M3 receptor at 10 uM
Muscarinic acetylcholine receptor M3 (Homo sapiens), sequence (P20309 whole entry, looked up): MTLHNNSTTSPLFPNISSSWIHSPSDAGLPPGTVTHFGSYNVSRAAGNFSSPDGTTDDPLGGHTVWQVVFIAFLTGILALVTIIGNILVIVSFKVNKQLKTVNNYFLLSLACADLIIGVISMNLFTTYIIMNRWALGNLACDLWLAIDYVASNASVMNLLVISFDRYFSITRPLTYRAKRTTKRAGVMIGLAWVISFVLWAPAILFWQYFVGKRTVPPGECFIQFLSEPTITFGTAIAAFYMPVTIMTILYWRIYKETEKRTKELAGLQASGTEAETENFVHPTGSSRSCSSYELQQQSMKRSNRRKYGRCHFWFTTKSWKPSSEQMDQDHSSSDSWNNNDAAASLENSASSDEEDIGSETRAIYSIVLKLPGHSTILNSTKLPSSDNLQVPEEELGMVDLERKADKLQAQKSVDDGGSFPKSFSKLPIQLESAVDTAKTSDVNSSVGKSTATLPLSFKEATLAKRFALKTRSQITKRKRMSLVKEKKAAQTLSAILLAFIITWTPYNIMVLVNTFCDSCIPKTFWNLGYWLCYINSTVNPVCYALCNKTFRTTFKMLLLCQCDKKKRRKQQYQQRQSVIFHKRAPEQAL

[19] = Half life in human liver microsomes; assay type: ADME, Microsome
Method in brief: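 Metabolic stability in human or rat liver microsomes. Half-lives measurable up to 60 min.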

[20] = AUC in rat at 10 mg/kg, po; assay type: ADME, organism-based; design: dose 10 mg/kg, route oral; details: plasma
[21] = molecular target: Histamine H1 receptor (Homo sapiens) (UniProt P35367); assay: Inhibition of histamine H1 receptor at 10 uM
Histamine H1 receptor (Homo sapiens), sequence (P35367 whole entry): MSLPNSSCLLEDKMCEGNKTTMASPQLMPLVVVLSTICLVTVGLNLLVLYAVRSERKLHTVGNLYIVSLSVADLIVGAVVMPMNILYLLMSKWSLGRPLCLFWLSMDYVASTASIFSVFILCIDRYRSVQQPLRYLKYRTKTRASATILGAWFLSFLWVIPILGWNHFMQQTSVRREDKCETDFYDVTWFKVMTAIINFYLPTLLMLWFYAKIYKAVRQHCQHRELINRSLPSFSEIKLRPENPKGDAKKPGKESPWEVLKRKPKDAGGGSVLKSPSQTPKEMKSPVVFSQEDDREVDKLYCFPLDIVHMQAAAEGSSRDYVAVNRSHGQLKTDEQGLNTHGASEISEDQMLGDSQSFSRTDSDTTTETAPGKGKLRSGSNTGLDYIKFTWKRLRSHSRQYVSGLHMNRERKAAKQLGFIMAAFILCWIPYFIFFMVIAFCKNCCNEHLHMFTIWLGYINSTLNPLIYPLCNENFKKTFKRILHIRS

[22] = test system: Mus musculus; assay: Analgesic activity in mouse assessed as reduction of acetic acid-induced writhing at 30 mg/kg
[23] = molecular target: T3, Sodium-dependent noradrenaline transporter; assay: Inhibition of norepinephrine reuptake at human NET expressed in MDCK cells at 100 nM
[24] = test system: Mus musculus; assay: Antidepressant activity in mouse assessed as change in locomotion at 30 mg/kg, po; assay type: functional
[25] = Half life in rat at 10 mg/kg, po; assay type: ADME, organism-based; design: dose 10 mg/kg, route oral; details: in vivo
[26] = Volume of distribution at steady state in rat at 10 mg/kg, iv; assay type: ADME, organism-based; design: dose 10 mg/kg, route intravenous; details: in vivo, read-out: Vdss
[27] = test system: Mus musculus; assay: Potentiation of […]-induced serotonin syndrome like behavior in po dosed mouse; assay type: functional; details: read-out: MED; method in brief: as §1
[28] = test system: Mus musculus; assay: Anxiolytic activity in mouse assessed as inhibition of marble buried at 30 mg/kg, ip by marble burying test; assay type: functional; details: route intraperitoneal
[29] = test system: Mus musculus; assay: Antidepressant activity in mouse assessed as reduction of mobility time at 3 mg/kg, po by tail suspension test; assay type: functional; design: scale not given: the % may be the effect or the level left
Method in brief: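 Mouse tail suspension test run as an oral dose–response. Read-out is percent reduction of immobility time; minimal effective dose taken at p<0.05.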

[30] = molecular target: T4, Sodium-dependent dopamine transporter; assay: Inhibition of dopamine reuptake at human dopamine transporter expressed in CHO cells at 100 nM
[31] = Tmax in rat at 10 mg/kg, po; assay type: ADME, organism-based; design: dose 10 mg/kg, route oral; details: in vivo
[32] = AUC in rat at 10 mg/kg, iv; assay type: ADME, organism-based; design: dose 10 mg/kg, route intravenous; details: plasma

- inhibition [1]: < 20%
- inhibition [2]: 66%
- pIC50 [3]: 7.70
- half-life [4]: 3.12 h
- bioavailability [5]: 43.2%
- pIC50 [6]: 5.16
- pIC50 [8]: < 5.00
- inhibition [9]: < 20%
- pIC50 [10]: 6.84
- Cmax [11]: 3830 ng/mL
- Cmax [14]: 334 ng/mL
- clearance [15]: 42 mL/min/kg
- inhibition [16]: 61.2%
- pIC50 [17]: 7.24
- inhibition [18]: < 20%
- half-life [19]: > 1 h
- AUC [20]: 1280 ng·h/mL
- inhibition [21]: < 20%
- inhibition [23]: 84%
- half-life [25]: 5.48 h
- Vd [26]: 6.8 L/kg
- inhibition [30]: 62%
- Tmax [31]: 0.75 h
- AUC [32]: 3830 ng·h/mL
Compound: CNCC[C@@H](c1ccc(Cl)c(Cl)c1)n1nnc(C)n1
- Activity [7]: 14.9%
- minimal effective dose [12]: 3 mg/kg
- Activity [13]: 158%
- inhibition in vivo at 30 mg/kg [22]: 94.4%
- Activity [24]: 92%
- minimal effective dose [27]: 30 mg/kg
- inhibition in vivo at 30 mg/kg [28]: 94.4%
- Activity [29]: 59.6%

Source: ChEMBL document CHEMBL1221386, “Synthesis and pharmacological evaluation of 3-aryl-3-azolylpropan-1-amines as selective triple serotonin/norepinephrine/dopamine reuptake inhibitors” (Bioorg Med Chem Lett, 2010)
